Shown are actives, neighbours in structure and some others; about 2.4% of the full set was active somewhere.
INS-1E GSIS act – GLuc luminescence reporter in INS-1E cells, primary screen for activators of glucose-dependent secretion of insulin; INS-1E GLuc reporter insulin secretion, 2-3 h; activation, % at 16.6 µM; 370,000 compounds, 0.61% hits;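 active means lowest replicate activation of at least 40%, so every replicate reaches that level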;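 further: 0% = median of neutral control wells and 100% = median of IBMX positive control wells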
Rtt109 Vps75 – inhibitors of C. albicans Rtt109/Vps75 HAT, primary screen, biochemical, ThioGlo CoA-SH fluorescence, plate reader; inhibition, % at 34.9 µM; 330,000 compounds, 0.16% hits; purified Rtt109/Vps75, 4 h; Histone acetyltransferase RTT109 (Candida albicans (strain SC5314 / ATCC MYA-2876)), …; AID 540336, 2011;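 active means inhibition of at least 50% in every replicate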
Target sequence (Q5AAJ8 whole entry, looked up): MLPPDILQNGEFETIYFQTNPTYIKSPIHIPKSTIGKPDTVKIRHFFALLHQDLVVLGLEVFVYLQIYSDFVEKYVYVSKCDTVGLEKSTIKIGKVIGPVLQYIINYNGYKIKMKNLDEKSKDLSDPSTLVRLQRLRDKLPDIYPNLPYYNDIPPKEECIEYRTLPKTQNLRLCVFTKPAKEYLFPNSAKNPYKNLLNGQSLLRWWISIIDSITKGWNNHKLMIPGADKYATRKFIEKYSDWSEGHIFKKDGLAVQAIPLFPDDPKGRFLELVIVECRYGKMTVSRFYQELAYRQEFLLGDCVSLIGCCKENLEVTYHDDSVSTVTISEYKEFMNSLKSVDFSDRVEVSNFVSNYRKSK
HIV Env fusion – inhibitors of HIV-1 Env-driven cell-cell fusion, primary screen, HeLa-JRFL effector, CEM21 target cells, luciferase | inhibition, % at 12.3 µM | 360,000 compounds, 1.1% hits;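 active means mean replicate inhibition score of at least 50 and every replicate individually at or above 50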;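 further: 0% = plate neutral controls and 100% = maraviroc near 300 nM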
miR-122 sensor – miR-122 Renilla sensor signal increase in Huh7, primary screen, miR-122 inhibitor project, cell-based, single point, plate reader | Huh7 miR-122 Renilla luciferase sensor, 48 h; neutral wells = 0, positive control = 100 | activation (reporter increase), % at 12.5 µM | 340,000 compounds, 0.3% hits;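 active means mean replicate activation score at least 90 and every replicate individually at or above 90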;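 further: higher luciferase means less miR-122 activity so hits act as miR-122 inhibitors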
dFosB act – activators of delta FosB homodimer, primary screen, biochemical, fluorescence polarization, TAMRA-CDK5 oligo, single point. purified delta FosB; percent of positive-control signal above neutral wells. Protein FosB (Mus musculus), P13346. activation, % at 25 µM. 340,000 compounds, 0.99% hits;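 active means mean activation above about 17%, with every replicate also reaching it, limit read from the data, passing the limit was not always enough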
Target sequence (P13346 whole entry, looked up): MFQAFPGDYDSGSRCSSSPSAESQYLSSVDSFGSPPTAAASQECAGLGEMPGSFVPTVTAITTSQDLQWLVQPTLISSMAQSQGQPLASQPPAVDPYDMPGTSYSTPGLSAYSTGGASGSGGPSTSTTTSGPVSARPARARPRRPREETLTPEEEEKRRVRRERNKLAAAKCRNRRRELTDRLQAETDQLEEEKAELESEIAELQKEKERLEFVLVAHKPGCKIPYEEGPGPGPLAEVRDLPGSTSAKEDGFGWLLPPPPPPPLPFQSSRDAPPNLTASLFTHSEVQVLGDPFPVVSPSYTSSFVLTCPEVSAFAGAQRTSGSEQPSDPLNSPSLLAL
Cneo AK release – Cryptococcus neoformans cell lysis inducers, primary screen, AK release luminescence, single concentration; C. neoformans lysis, adenylate kinase release luminescence, 4 h; normalised: neutral wells 0, clomiphene wells 100; lysis activity, % at 15 µM; 360,000 compounds, 0.2% hits;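 active means mean lysis activity across replicates of at least 80%, whatever share of replicates individually reach that level; inactive means mean lysis activity below 80%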
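Test system: log-phase Cryptococcus neoformans yeast cells; Quantity: yeast cell density of 5 × 10^6 cells/mL; Buffer or medium: YPD; Doses: single compound concentration per well; Timing: 4 h at 37 °C static, read 1 h later; Measured by: AK luminescence; Read-out basis: lysis from increased AK signal; Control set: Clomiphene as positive control.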
Numbers without * were called inactive; i = inactive; ? = inconclusive; nt = no result shown; ! = not confirmed by another sample; [ ] = another dose, or the depositor's remark.

SMILES	INS-1E GSIS act	Rtt109 Vps75	HIV Env fusion	miR-122 sensor	dFosB act	Cneo AK release
CCNC(=O)C[C@H]1CC[C@@H]2[C@H](COC[C@H](O)CN2Cc2ccc(Cl)c(Cl)c2)O1	-6	nt	nt	-2[16.7 µM]	nt	47
Nc1ncn([C@H]2C[C@H](O)[C@@H](CO)O2)c(=O)n1	nt	-7	69*	-6	3	-1
O=C(C[C@@H]1CC[C@H]2[C@@H](COC[C@@H](O)CN2C(=O)Nc2ccc(Cl)cc2)O1)NCCc1ccncc1	-13	nt	-17[16.7 µM]	3[16.7 µM]	nt	100*
CCN(CC)c1nc(N)c([N+](=O)[O-])c(NCCO)n1	85*	2	12	nt	2	nt
Clc1ccc(CSc2nnc(Cn3cnc4ccccc43)o2)cc1	nt	-12	87*	-12	-11	0
CC(C)(C)c1ccc(C(=O)Nc2ccc(CN3CCS(=O)(=O)CC3)cc2)cc1	-6	4	-2	-8	-15	nt
COCCNC(=O)C[C@H]1C[C@@H]2c3cc(NC(=O)C4CCC4)ccc3O[C@@H]2[C@H](CO)O1	4	nt	2[16.7 µM]	43[16.7 µM]	nt	103*
C=CC[C@@H](CC(=O)N(CCO)Cc1ccccc1)C(=O)N[C@H](COC(=O)[C@@H](CC=C)Cc1ccc(F)cc1)Cc1ccccc1	-29	1	-10	19	0	1
Cc1ccc(S(=O)(=O)c2nc(Nc3ccccc3C#N)sc2Cl)cc1	8	2	43	nt	-5	nt
COc1ccccc1/C=N/NC(=O)c1nnn(-c2nonc2N)c1-c1cccs1	nt	-7	nt	7	-18	0
Cc1ccc(C#N)c(SCc2nnc(-c3ccc(Cl)cc3)o2)n1	10	58*	i	2	-6	1
C[C@H](CO)N1C[C@H](C)[C@@H](CN(C)Cc2ccc(C(F)(F)F)cc2)OCCCC[C@H](C)Oc2ccc(NC(=O)Nc3ccc4c(c3)OCO4)cc2C1=O	-12	nt	71*[16.7 µM]	-7[16.7 µM]	nt	57
CCCCCCCCCCOC(=O)Cn1c(COc2cccc(C)c2)[n+](C)c2ccccc21	171*	0	26	nt	?	-1
CCC(C)c1ccc(NC(=S)NCc2cccs2)cc1 (stereo not given)	-10	-5	-47	174*	1	-5
COC(=O)C[C@@H]1C=C[C@H](NC(=O)Cc2ccccn2)[C@@H](CO)O1	64*	nt	10	nt	nt	nt
CC(C)C[C@H]1CNC(=S)N1C[C@H]1CCCN1C[C@H](Cc1ccccc1)N1C[C@H](Cc2ccc(O)cc2)N(CC2CCCCCC2)C1=S	nt	nt	-13	-3	nt	2
CCC1CCCCN1S(=O)(=O)c1ccc(NC(=O)c2nc(S(C)(=O)=O)ncc2Cl)cc1 (stereo not given)	72*	6	0	18	-6	-1
CCOc1ccc(CCNC(=O)COc2cc(=O)n(C)c3ccccc23)cc1OCC	52*	5	11	nt	-2	nt
CNC(=O)CSc1nc(-c2ccccc2)c(-c2ccccc2)[nH]1	nt	10	-33	24	2	-1
C[C@@H]1CN([C@@H](C)CO)C(=O)CCCn2nncc2CO[C@H]1CN(C)Cc1ccccc1	41*!	nt	-36	-3	nt	0
CCNc1ccc(C(=O)OCC)cc1NC(=O)c1cc(S(=O)(=O)N2CCOCC2)ccc1C	nt	27	62*	3	-9	-7
Fc1ccc(Cn2cnc3ccccc32)cc1	10	-2	-23	23	-1	nt
COc1ccc(NC(=O)Nc2ccc3c(c2)[C@@H]2C[C@@H](CC(=O)N4CCN(C)CC4)O[C@@H](CO)[C@@H]2O3)cc1	8	nt	-5[16.7 µM]	-3[16.7 µM]	nt	-9
C[C@@H]1CN([C@H](C)CO)C(=O)c2cc(NC(=O)NC3CCCCC3)ccc2O[C@@H]1CN(C)Cc1ccc(C(=O)Nc2ccccc2N)cc1	10	nt	nt	nt	nt	nt
Cc1ccc(CSC(Nc2ccc(F)cc2)=C(C#N)C#N)cc1	nt	6	68*	nt	-4	nt
SMILES	INS-1E GSIS act	Rtt109 Vps75	HIV Env fusion	miR-122 sensor	dFosB act	Cneo AK release
OC[C@@H]1[C@H](c2ccc(C3=CCCC3)cc2)[C@H]2CN(CCC(F)(F)F)CCCCN12	nt	nt	nt	-28[16.7 µM]	nt	1
COc1ccc(Cn2c(=O)[nH]c3cc(C(=O)NCCCN4CCCC4)ccc3c2=O)cc1	nt	7	-21	0	1	1
Cc1ccc(C)c(S(=O)(=O)N/N=C/c2ccc(F)cc2)c1	-36	2	9	nt	-5	nt
CC[N+](CC)(CC)CCCCOc1ccc2c(c1)C(=O)c1cc(OCCCC[N+](CC)(CC)CC)ccc1-2	17	21	25	-7	55*	-3
COc1ccc2c3c([nH]c2c1)[C@@H](CO)N(C(=O)CN(C)C)CC31CN(C(=O)c2ccncc2)C1	1	nt	nt	nt	nt	nt
COc1ccc(NS(=O)(=O)c2ccc3c(c2)OCCO3)cc1OC	-27	-3	93*	28	-5	0
COc1ccc(CC(=O)OCC(=O)Nc2ccc3[nH]c(=O)[nH]c3c2)cc1OC	nt	nt	-37	0	nt	-3
Oc1ccc(C[C@H]2CNC(=S)N2CC2CCCN2C[C@H](Cc2ccc(O)cc2)N2C[C@H](Cc3ccc(O)cc3)N(CC3CCCCC3)C2=S)cc1 (stereo not given in full)	-37	-1	91*	-16	8	0
Cc1nc(N)c(C#N)c(-c2cccnc2)c1C	48*	3	?	-11	-9	3
Cc1ccc(C(=O)N/C(=C/c2ccc(Cl)cc2)C(=O)N2CCOCC2)cc1	51*	?	1	nt	-8	-4
O=C1c2cccnc2-c2ncccc21	nt	-3	nt	3	3	14
COc1cccc(C(=O)N2C[C@@H]3[C@H](c4ccccc42)[C@@H](CO)N3Cc2ccccc2Cl)c1	-1	nt	nt	29[16.7 µM]	nt	5

From PubChem
